Laboratory results: ChEMBL document CHEMBL1144999, “Identification of a novel, selective GABA(A) alpha5 receptor inverse agonist which enhances cognition” (J Med Chem, 2003)
pKi: −log10 of the molar value.

Key:
[1] = biological target: T1, Gamma-aminobutyric acid receptor subunit alpha-5 (Homo sapiens) (UniProt P31644); test: Binding selectivity for human gamma-aminobutyric-acid A receptor alpha-5 over GABA A alpha1,alpha2 and alpha-3 receptors
T1 sequence (whole entry): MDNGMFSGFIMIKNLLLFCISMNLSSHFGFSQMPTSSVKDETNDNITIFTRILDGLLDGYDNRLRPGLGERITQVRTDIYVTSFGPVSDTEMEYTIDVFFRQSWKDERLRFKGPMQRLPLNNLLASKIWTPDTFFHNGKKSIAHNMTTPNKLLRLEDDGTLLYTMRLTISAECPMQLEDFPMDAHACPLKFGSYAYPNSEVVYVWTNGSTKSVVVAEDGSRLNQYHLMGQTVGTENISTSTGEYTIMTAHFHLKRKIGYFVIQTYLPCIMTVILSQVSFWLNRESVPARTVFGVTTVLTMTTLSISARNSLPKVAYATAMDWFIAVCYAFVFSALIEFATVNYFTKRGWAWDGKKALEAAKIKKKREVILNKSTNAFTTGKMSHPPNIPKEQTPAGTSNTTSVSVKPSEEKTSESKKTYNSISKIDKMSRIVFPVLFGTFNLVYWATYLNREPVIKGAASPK

[2] = biological target: GABA-A receptor; alpha-1/beta-3/gamma-2 (Homo sapiens) (UniProt P14867+P18507+P28472); test: Efficacy for human GABA-A receptor alpha-1-beta-3-gamma-2 subunits expressed in mammalian fibroblast L(tk-)cells; assay type: cell-based
[3] = biological target: T2, GABA-A receptor; alpha-5/beta-3/gamma-2 (Homo sapiens) (UniProt P18507+P28472+P31644); test: Efficacy for GABA-A receptor alpha-5-beta-3-gamma-2 subunits expressed in Xenopus laevis oocytes by two-electrode voltage clamp recording; assay type: cell-based; details: Oocyte
Outline: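 Two-electrode voltage clamp on Xenopus laevis oocytes injected with human α5β3γ2 cDNA, recorded 2-4 days after injection. Expression checked with 3 mM GABA; oocytes with currents <0.3 μA rejected. A GABA EC20 was determined per oocyte. Compound applied at a single concentration near 100× Ki. Efficacy (%) = (current with compound/control EC20 current × 100) − 100.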

[4] = biological target: GABA-A receptor; alpha-2/beta-3/gamma-2 (Homo sapiens) (UniProt P18507+P28472+P47869); test: Efficacy for human GABA-A receptor alpha-2-beta-3-gamma-2 subunits expressed in mammalian fibroblast L(tk-)cells; assay type: cell-based
[5] = biological target: T3, Gamma-aminobutyric acid receptor subunit alpha-5 (Mus musculus) (UniProt Q8BHJ7); test: In vivo [3H]L-655708 binding to mouse GABA-A receptor alpha-5 subunit at 3 mg/kg ip dose; assay type: organism-based; parameters: dose 3 mg/kg
T3 sequence (whole entry): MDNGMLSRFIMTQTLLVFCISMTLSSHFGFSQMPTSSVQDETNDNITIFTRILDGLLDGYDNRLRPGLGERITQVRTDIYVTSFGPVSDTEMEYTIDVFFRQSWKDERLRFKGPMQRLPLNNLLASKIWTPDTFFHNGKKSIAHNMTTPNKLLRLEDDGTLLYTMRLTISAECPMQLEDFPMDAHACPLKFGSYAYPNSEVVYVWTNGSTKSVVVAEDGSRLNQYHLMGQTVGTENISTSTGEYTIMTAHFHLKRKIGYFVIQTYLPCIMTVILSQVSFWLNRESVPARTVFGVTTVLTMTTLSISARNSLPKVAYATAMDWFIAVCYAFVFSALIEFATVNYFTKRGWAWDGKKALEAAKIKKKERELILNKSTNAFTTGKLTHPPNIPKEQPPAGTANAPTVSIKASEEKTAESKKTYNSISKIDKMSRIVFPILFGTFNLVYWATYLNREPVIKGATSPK
Outline: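 Mice were dosed ip at 10 mL/kg in 70% PEG 300. Controls were vehicle (total binding) and 5 mg/kg bretazenil (nonspecific). [3H]L-655,708 (11 µCi/mL, 1 mL/kg) was given iv 1 min before killing, 30 min after drug. Forebrain was homogenized in ice-cold 10 mM KH2PO4/100 mM KCl pH 7.4, filtered and counted by scintillation. Occupancy = 100 − (drug/vehicle specific binding)×100.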

[6] = biological target: T2, GABA-A receptor; alpha-5/beta-3/gamma-2 (Homo sapiens); test: Efficacy for human GABA-A receptor alpha-5-beta-3-gamma-2 subunits expressed in mammalian fibroblast L(tk-)cells; assay type: cell-based
[7] = biological target: GABA-A receptor; alpha-3/beta-3/gamma-2 (Homo sapiens) (UniProt P18507+P28472+P34903); test: Efficacy for human GABA-A receptor alpha-3-beta-3-gamma-2 subunits expressed in mammalian fibroblast L(tk-)cells; assay type: cell-based
[8] = biological target: T1, Gamma-aminobutyric acid receptor subunit alpha-5 (Homo sapiens); test: Binding selectivity for GABA-A alpha5 subunit over GABA-A alpha1,alpha2 or alpha3 subunit receptors
Outline: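 Ki from [3H]Ro 15-1788 displacement at human recombinant α1, α2, α3 or α5 with β3γ2 receptors in L(tk-) cell membranes. […] Ki is geometric mean ± SEM of three determinations, and the ratio is taken against the α5 Ki.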

[9] = biological target: GABA-A receptor; anion channel; test: Binding affinity for GABA-A Benzodiazepine receptor; assay type: protein-complex assay
Outline: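 Displacement of [3H]Ro 15-1788 binding from harvested L(tk-) cells stably expressing human recombinant GABA-A receptors with β3 and γ2 subunits plus α1, α2, α3 or α5. […] Ki given as geometric mean ± SEM of three independent determinations.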

| Compound | Selectivity [1] | Efficacy [2] [%] | Efficacy [3] | Efficacy [4] [%] | Occupancy [5] [%] | Efficacy [6] [%] | Efficacy [7] [%] | Selectivity [8] | pKi [9] |
| --- | --- | --- | --- | --- | --- | --- | --- | --- | --- |
| CCc1c(C(=O)OC)ncc2[nH]c3cc(OC)c(OC)cc3c12 | 6 | -71 | -34 | -53 |  |  |  |  |  |
| CC1(C)CC(=O)c2c(SCCO)sc(-c3nccs3)c2C1 |  | -21 | -38 | -1 | 91 | -51 | -3 | 13 |  |
| CC(=O)c1cc2c(s1)CCCC1=C2NN(c2ccc(Cl)cc2)C(=O)C1 |  |  |  |  |  |  |  |  | 8.38 |
